Results: ChEMBL document CHEMBL1255300, “Pharmacodynamics of the antibacterial effect and emergence of resistance to tomopenem, formerly RO4908463/CS-023, in an in vitro pharmacokinetic model of Staphylococcus aureus infection” (Antimicrob Agents Chemother, 2008)
≈ marks a conversion by molar mass, not a printed value. Calls of active or inactive are those of the source. The rule behind the calls is not given here.

Columns and labels:
Staphylococcus aureus [1] = assay: Antibacterial activity against methicillin-resistant Staphylococcus aureus 33815 infected in in vitro pharmacokinetic model assessed as time required to 99% killing at 1500 mg, iv every 8 hrs using 10^6 CFU/ml inoculum; format: functional
Serum = assay: Drug level in human serum at 1400 mg; format: ADME, cell-free
Staphylococcus aureus [2] = assay: AUBKC (0 to 24 hrs) in methicillin-resistant Staphylococcus aureus 33815 infected in in vitro pharmacokinetic model at 1500 mg, iv every 8 hrs using 10^6 CFU/ml inoculum; format: functional
Outline: (§1)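 Single-compartment dilutional in vitro PK model at 37°C in 10% Mueller-Hinton broth, stirred, flow 132 ml/h. […] Inoculum 10^6 CFU/ml added 45 min before dosing, or 10^8 CFU/ml run overnight. Viable counts with β-lactamase neutralisation. AUBKC by log-linear trapezoidal rule, at least triplicate.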

Staphylococcus aureus [3] = assay: AUBKC (0 to 48 hrs) in methicillin-resistant Staphylococcus aureus 33827 infected in in vitro pharmacokinetic model at 750 mg, iv every 8 hrs using 10^6 CFU/ml inoculum; format: functional; outline: as §1
Staphylococcus aureus [4] = assay: Antibacterial activity against methicillin-resistant Staphylococcus aureus 33922 infected in in vitro pharmacokinetic model assessed as reduction in viable count at 750 mg, iv every 8 hrs measured after 36 hrs using 10^8 CFU/ml inoculum; format: functional
Staphylococcus aureus [5] = assay: Antibacterial activity against methicillin-sensitive Staphylococcus aureus 5956 by broth dilution method; format: functional
Staphylococcus aureus [6] = assay: Antibacterial activity against methicillin-resistant Staphylococcus aureus 33829 by 10% MH broth method; format: functional
Outline: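 MIC by CLSI broth dilution, or by broth dilution in 10% Mueller-Hinton broth at nondoubling dilutions.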

Staphylococcus aureus [7] = assay: AUBKC (0 to 24 hrs) in methicillin-resistant Staphylococcus aureus 33815 infected in in vitro pharmacokinetic model at 750 mg, iv every 8 hrs using 10^8 CFU/ml inoculum; format: functional; outline: as §1
Staphylococcus aureus [8] = assay: AUBKC (0 to 24 hrs) in methicillin-resistant Staphylococcus aureus 33815 infected in in vitro pharmacokinetic model at 1500 mg, iv every 8 hrs using 10^8 CFU/ml inoculum; format: functional; outline: as §1
Staphylococcus aureus [9] = assay: T>MIC in methicillin-resistant Staphylococcus aureus 33815 infected in vitro pharmacokinetic model at 1500 mg, iv every 8 hrs; format: functional
Staphylococcus aureus [10] = assay: Antibacterial activity against methicillin-resistant Staphylococcus aureus 33922 in in vitro pharmacokinetic model assessed as viable count at 2 times of MIC; format: functional
Staphylococcus aureus [11] = assay: Antibacterial activity against methicillin-resistant Staphylococcus aureus 33815 in in vitro pharmacokinetic model assessed as viable count at 2 times of MIC; format: functional
Outline: (§2)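 Preexposure population analysis profile: model sample at time zero plated on nutrient agar with tomopenem at multiples of the MIC. Growth counted as log CFU/ml, detection limit 2 log10.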

Staphylococcus aureus [12] = assay: Antibacterial activity against methicillin-resistant Staphylococcus aureus 33815 in in vitro pharmacokinetic model assessed as viable count at 6 times of MIC; format: functional; outline: as §2
Staphylococcus aureus [13] = assay: Antibacterial activity against methicillin-sensitive Staphylococcus aureus 5956 infected in in vitro pharmacokinetic model assessed as reduction in viable count at 750 mg, iv every 8 hrs measured after 24 hrs using 10^6 CFU/ml inoculum; format: functional
Staphylococcus aureus [14] = assay: Antibacterial activity against methicillin-resistant Staphylococcus aureus 33921 infected in in vitro pharmacokinetic model assessed as reduction in viable count at 750 mg, iv every 8 hrs measured after 36 hrs using 10^6 CFU/ml inoculum; format: functional
Staphylococcus aureus [15] = assay: Antibacterial activity against methicillin-resistant Staphylococcus aureus 33827 infected in in vitro pharmacokinetic model assessed as reduction in viable count at 750 mg, iv every 8 hrs measured after 36 hrs using 10^6 CFU/ml inoculum; format: functional
Outline: (§3)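 Single-compartment dilutional in vitro PK model, 10% Mueller-Hinton broth, 37°C, stirred, dilution 132 ml/h. […] Inoculum 10^6 CFU/ml (added 45 min pre-dose) or 10^8 CFU/ml (run overnight). Viable counts by spiral plating, beta-lactamase neutralization, detection limit 10^2 CFU/ml. At least triplicate.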

Staphylococcus aureus [16] = assay: Antibacterial activity against methicillin-resistant Staphylococcus aureus 33820 infected in in vitro pharmacokinetic model assessed as reduction in viable count at 750 mg, iv every 8 hrs measured after 36 hrs using 10^6 CFU/ml inoculum; format: functional
Outline: (§4)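 Single-compartment dilutional in vitro PK model, 37°C, stirred, in 10% Mueller-Hinton broth. […] Inoculum 10^6 CFU/ml from a 24-h plate culture was added 45 min before dosing. Viable counts by spiral plating on nutrient agar with β-lactamase neutralization. Log change was taken from time 0; detection limit 10^2 CFU/ml; at least triplicate.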

Staphylococcus aureus [17] = assay: Antibacterial activity against methicillin-sensitive Staphylococcus aureus 5956 assessed as viable count at 4 times of MIC after 48 hrs using 10^6 CFU/ml inoculum; format: functional, organism-based
Staphylococcus aureus [18] = assay: Antibacterial activity against methicillin-resistant Staphylococcus aureus 33921 assessed as viable count at 4 times of MIC after 48 hrs using 10^6 CFU/ml inoculum; format: functional, organism-based
Staphylococcus aureus [19] = assay: T>MIC for 2-log drop in count in methicillin-sensitive Staphylococcus aureus 5956 in in vitro pharmacokinetic model after 24 hrs using 10^6 CFU/ml inoculum; format: functional
Staphylococcus aureus [20] = assay: T>MIC for 4-log drop in count in methicillin-resistant Staphylococcus aureus 33827 in in vitro pharmacokinetic model after 24 hrs using 10^6 CFU/ml inoculum; format: functional
Staphylococcus aureus [21] = assay: T>MIC for 1-log drop in count in methicillin-sensitive Staphylococcus aureus 5956 in in vitro pharmacokinetic model after 24 hrs using 10^8 CFU/ml inoculum; format: functional
Staphylococcus aureus [22] = assay: T>MIC for 2-log drop in count in methicillin-resistant Staphylococcus aureus 33815 in in vitro pharmacokinetic model after 24 hrs using 10^8 CFU/ml inoculum; format: functional
Staphylococcus aureus [23] = assay: Antibacterial activity against methicillin-resistant Staphylococcus aureus 33815 infected in in vitro pharmacokinetic model assessed as reduction in viable count at 1500 mg, iv every 8 hrs measured after 12 hrs using 10^6 CFU/ml inoculum; format: functional
Outline: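 Log change in viable count from time zero to 12 h, β-lactamase-neutralised spiral plating, detection limit 10^2 CFU/ml, at least triplicate.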

Staphylococcus aureus [24] = assay: Antibacterial activity against methicillin-resistant Staphylococcus aureus 33827 infected in in vitro pharmacokinetic model assessed as reduction in viable count at 1500 mg, iv every 8 hrs measured after 24 hrs using 10^6 CFU/ml inoculum; format: functional; outline: as §3
Staphylococcus aureus [25] = assay: Antibacterial activity against methicillin-resistant Staphylococcus aureus 33921 infected in in vitro pharmacokinetic model assessed as reduction in viable count at 1500 mg, iv every 8 hrs measured after 36 hrs using 10^6 CFU/ml inoculum; format: functional; outline: as §3
Staphylococcus aureus [26] = assay: Antibacterial activity against methicillin-resistant Staphylococcus aureus 33820 infected in in vitro pharmacokinetic model assessed as reduction in viable count at 1500 mg, iv every 8 hrs measured after 36 hrs using 10^6 CFU/ml inoculum; format: functional; outline: as §4
Staphylococcus aureus [27] = assay: Antibacterial activity against methicillin-resistant Staphylococcus aureus 33922 infected in in vitro pharmacokinetic model assessed as reduction in viable count at 1500 mg, iv every 8 hrs measured after 48 hrs using 10^6 CFU/ml inoculum; format: functional

Q: For `C[C@@H](O)[C@H]1C(=O)N2C(C(=O)O)=C(S[C@H]3C[C@@H](C(=O)N4CC[C@H](NC(=O)CNC(=N)N)C4)N(C)C3)[C@H](C)[C@H]12` [TOMOPENEM], which Time (Staphylococcus aureus [1]) is on record?
A: 3 h

Q: What about the Drug uptake (Serum) of the same molecule?
A: 100 mg/L

Q: What about the AUBC (Staphylococcus aureus [2]) of the same molecule?
A: 12.5 log10CFU/ml.hr

Q: And the AUBC (Staphylococcus aureus [3])?
A: 44.9 log10CFU/ml.hr

Q: What about the log10CFU/ml (Staphylococcus aureus [4]) of the same molecule?
A: 5.5

Q: And the MIC (Staphylococcus aureus [5])?
A: 0.06 µg/mL (≈ 0.112 µM)

Q: What about the MIC (Staphylococcus aureus [6]) of the same molecule?
A: 0.5 µg/mL (≈ 0.93 µM)

Q: What about the AUBC (Staphylococcus aureus [7]) of the same molecule?
A: 100 log10CFU/ml.hr

Q: What about the AUBC (Staphylococcus aureus [8]) of the same molecule?
A: 103.5 log10CFU/ml.hr

Q: What about the “fT>MIC” value (Staphylococcus aureus [9]) of the same molecule?
A: 98%

Q: And the log10CFU/ml (Staphylococcus aureus [10])?
A: 8.3

Q: What about the log10CFU/ml (Staphylococcus aureus [11]) of the same molecule?
A: <2

Q: And the log10CFU/ml (Staphylococcus aureus [12])?
A: <2

Q: And the log10CFU/ml (Staphylococcus aureus [13])?
A: 4.3

Q: What about the log10CFU/ml (Staphylococcus aureus [14]) of the same molecule?
A: 3.9

Q: And the log10CFU/ml (Staphylococcus aureus [15])?
A: 3.7

Q: And the log10CFU/ml (Staphylococcus aureus [16])?
A: 4.2

Q: And the Activity (Staphylococcus aureus [17])?
A: inactive

Q: And the Activity (Staphylococcus aureus [18])?
A: Active

Q: And the “fT>MIC” value (Staphylococcus aureus [19])?
A: 8.7%

Q: What about the “fT>MIC” value (Staphylococcus aureus [20]) of the same molecule?
A: 61%

Q: What about the “fT>MIC” value (Staphylococcus aureus [21]) of the same molecule?
A: 3.4%

Q: And the “fT>MIC” value (Staphylococcus aureus [22])?
A: 2%

Q: And the log10CFU/ml (Staphylococcus aureus [23])?
A: 4.2

Q: What about the log10CFU/ml (Staphylococcus aureus [24]) of the same molecule?
A: 4

Q: And the log10CFU/ml (Staphylococcus aureus [25])?
A: 4.2

Q: And the log10CFU/ml (Staphylococcus aureus [26])?
A: 3.8

Q: And the log10CFU/ml (Staphylococcus aureus [27])?
A: 4.2
